Published values of several laboratories.
Protocols differ between the studies behind these lines.
GUK1: GUK1 (Homo sapiens, UniProt Q16774)
CA9: Carbonic anhydrase 9 (CA9, Homo sapiens, UniProt Q16790)
ART1: ART1 (Homo sapiens, UniProt P52961)

SMILES	target	test	measurement	result
Nc1ncnc2c1ncn2[C@@H]1O[C@H](CO[P@](=O)(O)O[P@](=O)(O)O[P@@](=O)(O)S)[C@@H](O)[C@H]1O	GUK1	binding, ITC	Kd	40 µM
CC[C@H](C)[C@H](NC(=O)[C@H](CCC(=O)O)NC(=O)[C@H](CO)NC(=O)[C@@H](NC(=O)[C@@H](N)CO)C(C)C)C(=O)N[C@@H](CCC(N)=O)C(=O)N[C@@H](CC(C)C)C(=O)N[C@@H](CCSC)C(=O)N[C@@H](Cc1cnc[nH]1)C(=O)N[C@@H](CC(N)=O)C(=O)N[C@@H](CC(C)C)C(=O)NCC(=O)N[C@@H](CCCCN)C(=O)N[C@@H](Cc1cnc[nH]1)C(=O)N[C@@H](CC(C)C)C(=O)N[C@@H](CC(N)=O)C(=O)N[C@@H](CO)C(=O)N[C@@H](CCSC)C(=O)N[C@@H](CCC(=O)O)C(=O)N[C@@H](CCCNC(=N)N)C(=O)N[C@H](C(=O)N[C@@H](CCC(=O)O)C(=O)N[C@@H](Cc1c[nH]c2ccccc12)C(=O)N[C@@H](CC(C)C)C(=O)N[C@@H](CCCNC(=N)N)C(=O)N[C@@H](CCCCN)C(=O)N[C@@H](CCCCN)C(=O)N[C@@H](CC(C)C)C(=O)N[C@@H](CCC(N)=O)C(=O)N[C@@H](CC(=O)O)C(=O)N[C@H](C(=O)N[C@@H](Cc1cnc[nH]1)C(=O)N[C@@H](CC(N)=O)C(=O)N[C@@H](Cc1ccccc1)C(N)=O)C(C)C)C(C)C	Albumin (ALB, Bos taurus, UniProt P02769)	binding, BLI	Kd	1.61 µM
O=C(OCc1cn(-c2ccc(Cl)cc2)nn1)c1ccc(=O)oc1	CA9	enzyme activity, inhibitor, stopped-flow	Ki	21.9 µM
NC(=O)c1cccnc1	ART1	enzyme activity, inhibitor, fluorescence	Ki	8300 µM
O=C(NCc1cn(-c2ccc([N+](=O)[O-])cc2)nn1)c1ccc(=O)oc1	CA9	enzyme activity, inhibitor, stopped-flow	Ki	7.5 µM
Nc1nc2c(ncn2[C@@H]2O[C@H](COP(=O)(O)O)[C@@H](O)[C@H]2O)c(=O)[nH]1	GUK1	binding, ITC	Kd	39 µM
O=C(O)CCc1ccccc1	Inward rectifier potassium channel 2 (KCNJ2, Homo sapiens, UniProt P63252)	binding, MST	Kd	2110 µM
N#CSCCCCOc1ccc2c(-c3ccccc3)cc(=O)oc2c1	CA9	enzyme activity, inhibitor, stopped-flow	Ki	0.258 µM
Nc1ncnc2c1ncn2[C@@H]1O[C@H](COP(=O)(O)OP(=O)(O)OC[C@H]2OC(O)[C@H](O)[C@@H]2O)[C@@H](O)[C@H]1O (some centres unmarked)	ART1	enzyme activity, inhibitor, fluorescence	Ki	4900 µM
N#CSCc1cc(=O)oc2cc(O)ccc12	CA9	enzyme activity, inhibitor, stopped-flow	Ki	0.0274 µM
Cc1ccc(-n2cc(CNC(=O)c3ccc(=O)oc3)nn2)cc1	CA9	enzyme activity, inhibitor, stopped-flow	Ki	14.5 µM
